Source: PMC7526717 (Journal of Clinical Oncology, 2020)
“And” between values parts separate entries of the source, which are not always exact repeats. Identical values can stand only once. “Also recorded” adds a separate entry of the source. Like-named read-outs stand apart in the source and are kept apart here.

Experiments:
[1] = Plasma pharmacokinetics in patients; format: in vivo, human
[2] = Phase I study safety: TEAEs, DLTs, MTD; format: in vivo, human; conditions: for MTD: maximum dose evaluated 200 mg twice a day
Summary of the method: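 Oral test compound was given at 20-200 mg twice a day or 100-250 mg once daily in 28-day cycles, using pharmacologically guided 3 + 3 escalation. A level was safe with zero DLTs in three or one in six patients. AEs were recorded from consent to 30 days after last dose and investigator-graded by CTCAE v4.03. Safety population: all patients dosed.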

[3] = system: advanced gastrointestinal stromal tumor (GIST); assay: Phase I study efficacy, investigator assessed, RECIST version 1.1; format: in vivo, human; conditions: 150 mg once daily
Summary of the method: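 Patients with advanced GIST after ≥1 prior systemic therapy received oral test compound 150 mg once daily in 28-day cycles, in dose-escalation or expansion. Imaging at screening, after cycles 2, 4 and 6, then every three cycles and at final visit. Responses were investigator-assessed per RECIST 1.1 and confirmed about 28 days later. Intent-to-treat population, grouped by line of therapy.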

advanced GIST = conditions: cited from earlier work
PDGFRB = conditions: cited from earlier work
TIE2 = conditions: cited from earlier work
VEGFR2 = conditions: cited from earlier work
BRAF = conditions: cited from earlier work
metastatic GIST = conditions: first-line; cited from earlier work
GIST [4] = conditions: cited from earlier work
GIST [5] = conditions: cited from earlier work; remark: listed apart in the source
[6] = 150 mg once daily, cycle 1 day 15

For CCn1c(=O)c(-c2cc(NC(=O)Nc3ccccc3)c(F)cc2Br)cc2cnc(N)cc21 [DP-5439], the accumulation [1, 6] was 4.6- to 5.3 fold, the “exposure (AUC) relative to parent ripretinib” value ([1]; 15 days of dosing at 150 mg once daily) was “approximately 129%” and the “exposure (AUC) relative to parent ripretinib” value ([1]; single 150-mg doses) was “approximately 49%”.
For CCn1c(=O)c(-c2cc(NC(=O)Nc3ccccc3)c(F)cc2Br)cc2cnc(NC)cc21 [Ripretinib, 1-[4-bromo-5-[1-ethyl-7-(methylamino)-2-oxo-1,2-dihydro-1,6-naphthyridin-3-yl]-2-fluorophenyl]-3-phenylurea], the DLT ([2]; 100 mg twice a day (n = 12)) was “asymptomatic grade 3 lipase elevation”, the DLT ([2]; 150 mg once daily (n = 12)) was “asymptomatic grade 4 creatine phosphokinase increase” and the DLT ([2]; 200 mg twice a day (n = 7)) was “asymptomatic grade 3 lipase elevation”. For the same molecule, the “Alopecia, Total Grades 1–4” value ([2]; GIST, 150 mg once daily) was 88 [62.0%] No. (%) and 88 (62.0%) No. (%), the “Constipation, Total Grades 1–4” value ([2]; GIST, 150 mg once daily) was 56 [39.4%] No. (%) and the “Decreased appetite, Total Grades 1–4” value ([2]; GIST, 150 mg once daily) was 48 [33.8%] No. (%). The “Diarrhea, Total Grades 1–4” value ([2]; GIST, 150 mg once daily) was 47 [33.1%] No. (%), the “Fatigue, Total Grades 1–4” value ([2]; GIST, 150 mg once daily) was 78 [54.9%] No. (%) and the “Lipase increased, Grade 3/4” value ([2]; GIST, 150 mg once daily) was 25 (17.6%) No. (%). For the same molecule, the “Myalgia, Total Grades 1–4” value ([2]; GIST, 150 mg once daily) was 69 [48.6%] No. (%), the “Nausea, Total Grades 1–4” value ([2]; GIST, 150 mg once daily) was 65 [45.8%] No. (%) and the “PPES, Total Grades 1–4” value ([2]; GIST, 150 mg once daily) was 62 [43.7%] No. (%). For the same molecule, the “TEAEs leading to a dose reduction” value ([2]; GIST, 150 mg once daily) was 26 (18.3%) patients (%), the “TEAEs leading to treatment interruption” value ([2]; GIST, 150 mg once daily) was 77 (54.2%) patients (%) and the “Treatment-emergent SAE: abdominal pain” value ([2]; GIST, 150 mg once daily) was 14 [9.9%] n [%]. For the same molecule, the “Treatment-emergent SAE: cancer surgery” value ([2]; GIST, 150 mg once daily) was 7 [4.9%] n [%], the “Treatment-emergent SAE: death” value ([2]; GIST, 150 mg once daily) was 11 [7.7%] n [%] and the “Treatment-emergent SAE: sepsis” value ([2]; GIST, 150 mg once daily) was 6 [4.2%] n [%]. For the same molecule, the “patients who discontinued study treatment because of PPES” value ([2]; GIST, 150 mg once daily) was “no patients”, the “Any TEAE” value ([2]; GIST, 150 mg once daily, total) was 142 (100%) No. (%) and the “Any TEAE, grade 3 and 4” value ([2]; all patients) was 173 (67.1%) No. (%). The “Any TEAE, grade All” value ([2]; all patients) was 257 (99.6%) No. (%), the “TEAEs leading to a dose reduction” value ([2]; all patients) was 38 (14.7%) patients (%) and the “TEAEs leading to treatment interruption” value ([2]; all patients) was 127 (49.2%) patients (%). The “Treatment-emergent SAE: abdominal pain” value ([2]; all patients) was 17 [6.6%] n [%], the “Treatment-emergent SAE: cancer surgery” value ([2]; all patients) was 10 [3.9%] n [%] and the “Treatment-emergent SAE: death” value ([2]; all patients) was 16 [6.2%] n [%]. For the same molecule, the “Treatment-emergent SAE: dyspnea” value ([2]; all patients) was 8 [3.1%] n [%], the “discontinued study treatment secondary to a drug-related TEAE” value ([2]; all patients) was 16 (6.2%) patients (%) and the “treatment-emergent serious adverse event (SAE)” value ([2]; all patients) was 137 (53.1%) patients (%). The DLTs reported ([2]; dose-escalation phase) was “Three”, the “patients at each dose level who experienced a DLT” value ([2]; dose-escalation phase) was < 33% and the RP2D ([2]; in vivo) was 150 mg once daily. For the same molecule, the MTD [2] was “no maximum tolerated dose was reached”, the MTD ([2]; listed as ripretinib) was “not reached; also recorded: No MTD was reached” and the “Duration of response, median (95% CI)” value ([3]; fourth line or greater) was 17.5 months. For the same molecule, the “ORR (95% CI)” value ([3]; fourth line or greater) was 7.2%, the “PFS, median (95% CI)” value ([3]; fourth line or greater) was 5.5 months and the “probability of PFS at 12 months” value ([3]; fourth line or greater) was 21.2%. For the same molecule, the “Duration of response, median (95% CI)” value ([3]; second line) was 18.4 months, the “ORR (95% CI)” value ([3]; second line) was 19.4% and the “PFS, median (95% CI)” value ([3]; second line) was 10.7 months. For the same molecule, the “probability of PFS at 12 months” value ([3]; second line) was 33.5%, the “ORR (95% CI)” value ([3]; third line) was 14.3% and the “PFS, median (95% CI)” value ([3]; third line) was 8.3 months. For the same molecule, the “probability of PFS at 12 months” value ([3]; third line) was 29.2%, the “Duration of response, median (95% CI)” value ([3]; total) was 18.4 months and the “ORR (95% CI)” value ([3]; total) was 11.3%. For the same molecule, the “Cmax higher compared with cycle 1 day 1” value [1, 6] was 61%, the “accumulation on the basis of AUC0-12h” value ([1]; 150 mg once daily, cycle 1 day 15 vs day 1) was 66% and the Tmax ([1]; human, plasma, oral, time to Tmax, single doses, fasting, cycle 1 day 1) was 2 to 10 h. For the same molecule, the “CV% for Cmax and AUC0-24h” value ([1]; single doses with PK data for at least 10 patients) was 35%-60%, the mPFS (advanced GIST) was 6.3 month and the inhibition in vitro (PDGFRB) was “inhibits”. For the same molecule, the inhibition in vitro (TIE2) was “inhibits”, the inhibition in vitro (VEGFR2) was “inhibits” and the inhibition in vitro (BRAF) was “inhibits”.
In the case of Cc1ccc(NC(=O)c2ccc(CN3CCN(C)CC3)cc2)cc1Nc1nccc(-c2cccnc2)n1 [imatinib], the mPFS (metastatic GIST) is given as 1.7-2 years.
In the case of CNC(=O)c1cc(Oc2ccc(NC(=O)Nc3ccc(Cl)c(C(F)(F)F)c3)c(F)c2)ccn1 [regorafenib], the “syndromes such as PPES, grade 3” value (GIST [4]) is given as 19.7% and the mPFS (GIST [4]; third-line) is given as ~4.8 months.
In the case of CCN(CC)CCNC(=O)c1c(C)[nH]c(/C=C2\C(=O)Nc3ccc(F)cc32)c1C [sunitinib], the “syndromes such as PPES, grade 3” value (GIST [5]) is listed as 4% and the mPFS (GIST [5]; second-line) is listed as “approximately 5.6 months”.
